Structures are written as SMILES.

Test [1] has as its target T1, Melanocortin receptor 4 (Homo sapiens, UniProt P32245). The test is described as follows: Inhibition against human melanocortin-4 (MC4) receptor. In outline: (§1)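 BHK570 cells stably transfected with MC4 cDNA, with clones selected in G418/MTX medium. Membranes were homogenised in 20 mM Hepes pH 7.1, 5 mM MgCl2 and bacitracin. 10 μg membranes were incubated with 80 pM 125-labelled NDP-α-MSH and varying test concentrations in 25 mM HEPES pH 7.0 buffer (CaCl2, MgSO4, EGTA, tween 20, 0.1% HSA) for 2 h at 25 °C. Samples were filtered and washed with ice-cold saline, then counted; IC50 was determined.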

Test [2] concerns the target Growth hormone secretagogue receptor type 1 (Sus scrofa, UniProt Q95254). The test is described as follows: Inhibition against pig growth hormone secretagogue (GHS) receptor.
Test [3] concerns the target T2, Growth hormone secretagogue receptor type 1 (Homo sapiens, UniProt Q92847). The test is described as follows: Inhibition against human growth hormone secretagogue (GHS) receptor. The essentials: (§2)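 Competition binding assay with ghrelin as tracer, run as previously described. IC50 values were derived from tracer displacement.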
The target in test [4] is T3, Type-1 angiotensin II receptor (Homo sapiens, UniProt P30556).
T3 sequence (P30556 whole entry): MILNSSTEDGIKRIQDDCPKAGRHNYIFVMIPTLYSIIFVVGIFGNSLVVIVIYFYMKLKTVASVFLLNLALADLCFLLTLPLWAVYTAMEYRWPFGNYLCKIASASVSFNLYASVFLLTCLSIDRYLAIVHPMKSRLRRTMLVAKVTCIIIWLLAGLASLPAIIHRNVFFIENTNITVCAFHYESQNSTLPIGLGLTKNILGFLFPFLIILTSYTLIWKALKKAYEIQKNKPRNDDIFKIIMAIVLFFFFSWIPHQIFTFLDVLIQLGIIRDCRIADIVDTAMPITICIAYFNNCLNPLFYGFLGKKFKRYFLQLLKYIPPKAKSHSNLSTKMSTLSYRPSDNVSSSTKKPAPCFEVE
Briefly: Inhibition against human angiotensin II receptor, type 1 (AG2-R). In outline:
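Competition binding assay with saralasin as tracer, run externally by a contract lab following a published method. IC50 values were derived from tracer displacement.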

The target in test [5] is 5-hydroxytryptamine receptor 6 (Homo sapiens, UniProt P50406). The test is described as follows: Inhibition against human 5-hydroxytryptamine 6 receptor.
Test [6] deals with T1, Melanocortin receptor 4. The test is described as follows: Inhibition against human melanocortin-4 (MC4) receptor; No binding detected. In outline:
as §1

The target of test [7] is T2, Growth hormone secretagogue receptor type 1. The test is described as follows: Inhibition against human growth hormone secretagogue (GHS) receptor; No binding detected. In outline:
as §2

T2 sequence (Q92847 whole entry): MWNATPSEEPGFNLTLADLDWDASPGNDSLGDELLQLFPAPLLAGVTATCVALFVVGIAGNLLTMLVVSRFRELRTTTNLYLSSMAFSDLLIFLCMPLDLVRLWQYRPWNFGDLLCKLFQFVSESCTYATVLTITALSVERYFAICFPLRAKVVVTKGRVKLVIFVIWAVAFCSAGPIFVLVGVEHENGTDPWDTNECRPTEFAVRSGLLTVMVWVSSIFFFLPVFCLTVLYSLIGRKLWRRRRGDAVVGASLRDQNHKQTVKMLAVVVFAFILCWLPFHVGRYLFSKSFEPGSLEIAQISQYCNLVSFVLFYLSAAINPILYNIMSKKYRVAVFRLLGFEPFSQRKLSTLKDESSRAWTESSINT
T1 sequence (P32245 whole entry): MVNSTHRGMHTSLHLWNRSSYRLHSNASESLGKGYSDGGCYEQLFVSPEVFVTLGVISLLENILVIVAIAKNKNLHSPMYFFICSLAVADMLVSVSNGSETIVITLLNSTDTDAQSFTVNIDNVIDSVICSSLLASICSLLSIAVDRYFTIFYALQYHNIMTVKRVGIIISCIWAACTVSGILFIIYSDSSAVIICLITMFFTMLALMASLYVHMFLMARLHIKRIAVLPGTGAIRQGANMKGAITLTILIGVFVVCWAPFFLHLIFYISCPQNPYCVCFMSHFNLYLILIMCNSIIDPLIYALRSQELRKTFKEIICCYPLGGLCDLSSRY
Sequence of Growth hormone secretagogue receptor type 1 (Sus scrofa, UniProt Q95254) (Q95254 whole entry): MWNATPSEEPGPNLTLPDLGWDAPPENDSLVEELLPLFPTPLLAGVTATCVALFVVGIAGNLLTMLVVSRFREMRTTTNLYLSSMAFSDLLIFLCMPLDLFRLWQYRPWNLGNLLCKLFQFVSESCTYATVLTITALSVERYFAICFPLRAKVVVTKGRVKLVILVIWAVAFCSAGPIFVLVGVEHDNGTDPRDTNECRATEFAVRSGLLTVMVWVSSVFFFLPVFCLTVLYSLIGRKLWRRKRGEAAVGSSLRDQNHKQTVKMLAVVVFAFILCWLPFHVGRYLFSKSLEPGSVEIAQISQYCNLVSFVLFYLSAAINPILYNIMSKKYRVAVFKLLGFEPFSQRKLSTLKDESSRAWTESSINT
Sequence of 5-hydroxytryptamine receptor 6 (P50406 whole entry): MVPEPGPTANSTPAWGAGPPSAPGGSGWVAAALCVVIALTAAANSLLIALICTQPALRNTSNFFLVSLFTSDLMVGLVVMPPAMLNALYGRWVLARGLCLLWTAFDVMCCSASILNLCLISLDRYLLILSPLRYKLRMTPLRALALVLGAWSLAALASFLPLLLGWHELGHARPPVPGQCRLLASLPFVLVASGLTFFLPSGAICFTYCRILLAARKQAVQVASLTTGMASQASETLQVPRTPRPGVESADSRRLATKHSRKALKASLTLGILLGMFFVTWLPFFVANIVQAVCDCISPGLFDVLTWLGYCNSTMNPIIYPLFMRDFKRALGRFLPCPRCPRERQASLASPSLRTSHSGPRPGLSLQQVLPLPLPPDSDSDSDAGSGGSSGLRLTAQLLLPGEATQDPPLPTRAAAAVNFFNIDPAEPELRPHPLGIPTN

Consider `Cc1ccc2[nH]c(-c3ccc(Br)cc3)c(CCCCCNC3CCCCC3)c2c1`, for which, in test [1], half-maximal inhibition (IC50) required 612 nM. For `CC(C)(N)CC(=O)N[C@@H]1CCc2ccccc2N(Cc2ccc(-c3ccccc3-c3nnn[nH]3)cc2)C1=O`, the figures for the IC50 in test [2], in test [3] and in test [4] were 63 nM, 2800 nM and 3600 nM, respectively.

For `CS(=O)(=O)N1CC2(CCN(C(=O)[C@@H](Cc3ccc(Cl)cc3)NC(=O)C3Cc4ccccc4CN3)CC2)c2ccccc21` (some centres undefined), the 50% inhibitory concentration (IC50) came out at 100 nM in test [1] and 190 nM in test [3]. In test [5], `CN(C)CCCc1c(-c2cccc(Br)c2)[nH]c2ccccc12` displayed a 50% inhibitory concentration (IC50) of 0.7 nM. For `CC(C)(N)C(=O)N[C@H](COCc1ccccc1)C(=O)N1CCC2(CC1)CN(S(C)(=O)=O)c1ccccc12` [IBUTAMOREN], the IC50 entry in test [6] is “Not Active”.

For `CCCCc1nc(Cl)c(CO)n1Cc1ccc(-c2ccccc2-c2nnn[nH]2)cc1` [LOSARTAN], in test [7], the IC50 result is reported as “Not Active”.

The values are drawn from ChEMBL document CHEMBL1137085, “Recognition of privileged structures by G-protein coupled receptors” (J Med Chem, 2004).
